# Laboratory results reported in article PMC5730275 (Chemical communications (Cambridge, England), 2017).
# Substitutions are numbered along the chain they refer to.
# What was measured:
# [1] = target: purified human recombinant NAPE-PLD (Homo sapiens, UniProt Q6IQ20); test: Inhibition of purified human recombinant NAPE-PLD; format: biochemical
# Method in brief: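 Purified recombinant human NAPE-PLD. Michaelis-Menten kinetics and activity time-course were run with vehicle (1% DMSO) or test compound at 50 or 100 μM. Reversibility was tested by rapid dilution after preincubating the enzyme with vehicle (1% DMSO) or test compound (100 μM).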
# Q320S NAPE-PLD = target: T1, Q320S NAPE-PLD (Homo sapiens, UniProt Q6IQ20, Q320S); test: Inhibition of Q320S NAPE-PLD mutant; format: biochemical
# T1 sequence (Q6IQ20 1-393 Q320S): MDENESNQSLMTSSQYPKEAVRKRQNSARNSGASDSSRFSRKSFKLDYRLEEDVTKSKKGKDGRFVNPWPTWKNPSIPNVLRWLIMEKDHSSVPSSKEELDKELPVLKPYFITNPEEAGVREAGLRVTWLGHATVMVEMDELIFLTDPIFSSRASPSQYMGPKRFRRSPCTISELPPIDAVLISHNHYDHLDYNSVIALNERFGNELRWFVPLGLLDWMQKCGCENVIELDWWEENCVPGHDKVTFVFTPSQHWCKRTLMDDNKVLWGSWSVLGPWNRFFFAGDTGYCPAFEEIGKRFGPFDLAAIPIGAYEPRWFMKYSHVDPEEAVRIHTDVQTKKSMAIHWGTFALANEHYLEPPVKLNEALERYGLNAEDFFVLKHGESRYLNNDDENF
# Human HEK-293 cells = test: NAPE and FAE levels in intact HEK-293 cells by LC-MS; format: cell-based; settings: 50 μM, 4 hours
# Method in brief: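 Human HEK-293 cells, which express NAPE-PLD constitutively, incubated with test compound at 50 μM for 4 h. Lipid extracts then prepared, and NAPE and fatty acid ethanolamide levels measured by liquid chromatography-mass spectrometry.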
# [2] = target: T2, human N-acylethanolamine acid amidase (NAAA) (Homo sapiens, UniProt Q02083); test: Selectivity: NAAA activity; format: biochemical; settings: 300 μM
# T2 sequence (Q02083 29-359): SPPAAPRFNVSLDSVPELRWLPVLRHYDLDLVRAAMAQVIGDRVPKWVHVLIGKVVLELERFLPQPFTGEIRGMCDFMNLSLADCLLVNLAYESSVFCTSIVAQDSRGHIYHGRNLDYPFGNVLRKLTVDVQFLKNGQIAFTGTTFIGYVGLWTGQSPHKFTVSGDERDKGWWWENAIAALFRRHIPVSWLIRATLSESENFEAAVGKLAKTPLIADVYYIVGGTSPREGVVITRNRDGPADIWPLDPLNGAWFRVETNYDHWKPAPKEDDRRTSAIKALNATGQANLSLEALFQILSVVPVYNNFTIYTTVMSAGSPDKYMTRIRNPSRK
# [3] = target: T3, NAPE-PLD mutant Q158S/Y159S (Homo sapiens, UniProt Q6IQ20, Q158S/Y159S); test: Inhibition of double NAPE-PLD mutant Q158S/Y159S; format: biochemical; settings: mutant unable to bind bile acids
# T3 sequence (Q6IQ20 1-393 Q158S/Y159S): T1 sequence (Q6IQ20 1-393 Q320S) with Q158S, Y159S, S320Q
# [4] = target: angiotensin-converting enzyme (ACE) (Homo sapiens, UniProt P12821); test: Selectivity: zinc-dependent enzyme ACE; format: biochemical; settings: 50 μM
# [5] = Solubility in assay buffer; format: physicochemical; settings: microscopic inspection of assay wells
# [6] = tested on: isofunctional, but zinc-independent enzyme activities present in cytosolic and microsomal fractions of mouse brain or small intestine; test: Isofunctional zinc-independent enzyme activities in mouse tissue fractions; format: biochemical; settings: 300 μM
# neutral endopeptidase = neutral endopeptidase (Homo sapiens, UniProt P08473); test: Selectivity: zinc-dependent enzyme neutral endopeptidase; format: biochemical; settings: 50 μM
# Q320A NAPE-PLD mutant = target: T4, Q320A NAPE-PLD mutant (Homo sapiens, UniProt Q6IQ20, Q320A); test: Inhibition of Q320A NAPE-PLD mutant; format: biochemical
# T4 sequence (Q6IQ20 1-393 Q320A): T1 sequence (Q6IQ20 1-393 Q320S) with S320A
# [7] = target: carbonic anhydrase (CA) II (Homo sapiens, UniProt P00918); test: Selectivity: zinc-dependent enzyme carbonic anhydrase II; format: biochemical; settings: 50 μM
# [8] = target: T5, human fatty acid amide hydrolase (FAAH)-1 (Homo sapiens, UniProt O00519); test: Selectivity: FAAH-1 activity; format: biochemical; settings: 300 μM
# T5 sequence (O00519 1-579): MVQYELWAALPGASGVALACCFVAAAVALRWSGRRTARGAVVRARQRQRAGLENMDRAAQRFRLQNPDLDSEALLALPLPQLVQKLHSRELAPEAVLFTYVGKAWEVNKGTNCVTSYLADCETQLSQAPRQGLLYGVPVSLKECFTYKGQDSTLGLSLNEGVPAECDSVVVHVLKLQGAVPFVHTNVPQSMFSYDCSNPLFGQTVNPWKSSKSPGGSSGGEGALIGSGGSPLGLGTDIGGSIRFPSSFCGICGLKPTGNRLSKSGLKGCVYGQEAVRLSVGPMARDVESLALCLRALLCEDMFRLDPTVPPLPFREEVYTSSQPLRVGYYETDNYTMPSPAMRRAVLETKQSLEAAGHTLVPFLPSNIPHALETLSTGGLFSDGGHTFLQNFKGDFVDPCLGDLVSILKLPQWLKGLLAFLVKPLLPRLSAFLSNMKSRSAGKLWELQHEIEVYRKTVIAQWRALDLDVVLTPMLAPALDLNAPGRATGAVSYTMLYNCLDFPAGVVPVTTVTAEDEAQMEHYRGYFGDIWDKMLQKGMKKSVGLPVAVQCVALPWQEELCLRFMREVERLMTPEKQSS
# Chain of purified human recombinant NAPE-PLD (Q6IQ20 whole entry): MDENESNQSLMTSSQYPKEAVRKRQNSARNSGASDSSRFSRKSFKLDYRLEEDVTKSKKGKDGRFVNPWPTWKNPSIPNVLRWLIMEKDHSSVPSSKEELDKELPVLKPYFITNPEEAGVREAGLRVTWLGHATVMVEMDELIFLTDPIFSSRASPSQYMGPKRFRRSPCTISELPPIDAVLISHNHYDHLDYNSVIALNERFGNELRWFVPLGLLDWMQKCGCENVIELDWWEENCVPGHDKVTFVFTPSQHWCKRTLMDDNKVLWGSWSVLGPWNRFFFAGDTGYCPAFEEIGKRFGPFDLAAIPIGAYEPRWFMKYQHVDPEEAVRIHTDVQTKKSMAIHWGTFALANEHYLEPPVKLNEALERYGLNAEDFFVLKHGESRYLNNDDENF
# Chain of neutral endopeptidase (P08473 whole entry, species assumed): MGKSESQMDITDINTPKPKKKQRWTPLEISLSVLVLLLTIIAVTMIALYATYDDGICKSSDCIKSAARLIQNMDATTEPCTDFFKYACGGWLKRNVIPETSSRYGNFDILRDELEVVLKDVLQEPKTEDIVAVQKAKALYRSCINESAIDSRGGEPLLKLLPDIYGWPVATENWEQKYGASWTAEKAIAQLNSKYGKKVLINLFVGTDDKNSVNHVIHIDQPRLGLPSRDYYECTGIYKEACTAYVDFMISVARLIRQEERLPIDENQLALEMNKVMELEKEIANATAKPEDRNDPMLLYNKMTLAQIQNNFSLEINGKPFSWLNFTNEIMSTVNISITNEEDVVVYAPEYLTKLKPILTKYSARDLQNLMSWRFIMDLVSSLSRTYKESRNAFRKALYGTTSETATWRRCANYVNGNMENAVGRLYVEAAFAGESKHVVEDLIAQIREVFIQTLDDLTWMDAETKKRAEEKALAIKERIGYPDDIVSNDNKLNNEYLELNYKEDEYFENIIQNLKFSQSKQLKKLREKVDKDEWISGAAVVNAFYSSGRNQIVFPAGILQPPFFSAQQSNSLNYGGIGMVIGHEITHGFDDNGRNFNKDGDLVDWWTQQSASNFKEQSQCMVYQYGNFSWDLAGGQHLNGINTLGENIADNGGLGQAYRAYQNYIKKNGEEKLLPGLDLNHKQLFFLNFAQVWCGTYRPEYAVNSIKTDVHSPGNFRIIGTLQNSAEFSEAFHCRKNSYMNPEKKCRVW
# Chain of angiotensin-converting enzyme (ACE) (P12821 30-1306, species assumed): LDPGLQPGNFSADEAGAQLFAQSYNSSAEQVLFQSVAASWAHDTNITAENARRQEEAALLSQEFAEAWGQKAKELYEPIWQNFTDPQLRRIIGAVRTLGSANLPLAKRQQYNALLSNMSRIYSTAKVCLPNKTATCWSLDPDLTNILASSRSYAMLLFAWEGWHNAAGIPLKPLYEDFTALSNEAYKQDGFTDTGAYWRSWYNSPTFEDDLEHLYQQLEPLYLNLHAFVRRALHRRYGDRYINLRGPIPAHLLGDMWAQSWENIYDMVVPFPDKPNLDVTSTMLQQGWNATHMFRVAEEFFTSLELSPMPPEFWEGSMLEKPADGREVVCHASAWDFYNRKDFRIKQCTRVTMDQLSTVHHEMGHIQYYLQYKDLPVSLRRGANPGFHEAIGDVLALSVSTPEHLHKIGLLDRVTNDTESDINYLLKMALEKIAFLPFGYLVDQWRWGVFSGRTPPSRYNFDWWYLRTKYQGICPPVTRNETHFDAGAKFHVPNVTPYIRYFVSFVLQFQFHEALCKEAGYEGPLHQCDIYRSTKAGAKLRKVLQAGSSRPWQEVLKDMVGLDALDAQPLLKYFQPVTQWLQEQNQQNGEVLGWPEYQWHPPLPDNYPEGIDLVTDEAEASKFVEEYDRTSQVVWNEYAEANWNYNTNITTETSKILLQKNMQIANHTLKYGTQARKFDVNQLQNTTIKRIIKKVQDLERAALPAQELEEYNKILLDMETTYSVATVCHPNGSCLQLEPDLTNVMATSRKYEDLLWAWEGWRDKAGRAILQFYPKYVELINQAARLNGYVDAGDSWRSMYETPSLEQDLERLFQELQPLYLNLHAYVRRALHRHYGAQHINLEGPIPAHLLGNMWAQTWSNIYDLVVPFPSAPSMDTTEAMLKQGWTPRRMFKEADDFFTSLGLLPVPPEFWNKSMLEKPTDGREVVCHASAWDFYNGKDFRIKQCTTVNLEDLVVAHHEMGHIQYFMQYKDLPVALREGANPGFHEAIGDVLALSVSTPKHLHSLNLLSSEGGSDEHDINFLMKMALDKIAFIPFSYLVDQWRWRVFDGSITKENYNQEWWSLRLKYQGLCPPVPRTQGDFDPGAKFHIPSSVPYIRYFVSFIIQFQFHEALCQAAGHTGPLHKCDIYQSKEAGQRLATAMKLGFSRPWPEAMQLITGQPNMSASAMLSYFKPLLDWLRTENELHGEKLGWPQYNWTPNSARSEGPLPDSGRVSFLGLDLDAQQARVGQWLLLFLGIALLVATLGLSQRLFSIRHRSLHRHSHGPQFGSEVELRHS
SMILES,"Inhibition of purified NAPE-PLD (concentration-response, Figure 3a) ([1]; identical conditions as 18)",IC50 (Q320S NAPE-PLD) [µM],Endogenous oleoylethanolamide (OEA) levels in HEK-293 cells (Human HEK-293 cells),Endogenous palmitoylethanolamide (PEA) levels in HEK-293 cells (Human HEK-293 cells),NAPE levels in HEK-293 cells (Human HEK-293 cells),Effect on human NAAA activity [2],Susceptibility of Q158S/Y159S mutant to inhibition [3],Inhibitory effect on angiotensin-converting enzyme (ACE) [4],Time-course of NAPE-PLD inhibition ([1]; 18 at 50 or 100 μM),"Mechanism of NAPE-PLD inhibition (kinetic analyses) ([1]; Michaelis-Menten kinetics, 18 at 50 or 100 μM)",Reversibility upon dilution of enzyme-inhibitor complex (rapid dilution assay) ([1]; preincubated with 100 μM),Solubility in assay / aqueous buffer [5],Effect on isofunctional zinc-independent enzyme activities [6],Inhibitory effect on neutral endopeptidase (neutral endopeptidase),IC50 (Q320A NAPE-PLD mutant) [µM],Inhibitory effect on carbonic anhydrase (CA) II [7],Effect on human FAAH-1 activity [8]
"O=C(Cc1cccs1)N[C@@H]1C(=O)N2C(C(=O)O)=C(/C=C/c3ccc([N+](=O)[O-])cc3[N+](=O)[O-])CS[C@H]12 [nitrocefin, reference compound]",inactive,,,,,,,,,,,,,,,,
"O=c1[nH]c(=O)c2cc(S(=O)(=O)Nc3ccc(-c4ccncc4)cc3)ccc2[nH]1 [Compound 18, 2,4-dioxo-N-[4-(4-pyridyl)phenyl]-1H-quinazoline-6-sulfonamide]",,36.7 ± 1.6,remained unmodified,remained unmodified,substantial accumulation,did not affect,as susceptible to inhibition by 18 as wild-type NAPE-PLD,no inhibitory effect,rapid,uncompetitive,readily reversed,adequate solubility,did not affect,no inhibitory effect,89.2 ± 2.3,no inhibitory effect,did not affect
